From publication PMC9137328 (Bioorganic chemistry, 2020)
“Also recorded” adds a separate entry of the source. Like-named read-outs stand apart in the source and are kept apart here.

How the values were obtained:
ERRα [1] = biological target: T1, ERRα (Homo sapiens, UniProt P11474); assay: Cell-based; details: for ERRα activity (in words): HEK293 co-transfection luciferase
T1 sequence (P11474 1-423): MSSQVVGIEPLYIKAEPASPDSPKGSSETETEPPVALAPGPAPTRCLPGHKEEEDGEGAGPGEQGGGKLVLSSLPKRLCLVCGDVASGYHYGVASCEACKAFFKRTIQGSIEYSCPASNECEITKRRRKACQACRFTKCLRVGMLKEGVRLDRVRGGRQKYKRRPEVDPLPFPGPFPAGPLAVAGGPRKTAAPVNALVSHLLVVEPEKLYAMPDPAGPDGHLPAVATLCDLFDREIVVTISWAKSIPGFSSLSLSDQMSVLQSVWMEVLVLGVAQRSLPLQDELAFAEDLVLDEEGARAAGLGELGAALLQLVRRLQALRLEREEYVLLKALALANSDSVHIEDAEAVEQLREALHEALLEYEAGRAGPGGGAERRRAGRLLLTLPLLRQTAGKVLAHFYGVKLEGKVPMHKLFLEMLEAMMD

ERRγ [2] = biological target: T2, ERRγ (Homo sapiens, UniProt P62508); assay: Cell-based; details: for ERRγ activity (in words): HEK293 co-transfection luciferase
T2 sequence (P62508 1-458): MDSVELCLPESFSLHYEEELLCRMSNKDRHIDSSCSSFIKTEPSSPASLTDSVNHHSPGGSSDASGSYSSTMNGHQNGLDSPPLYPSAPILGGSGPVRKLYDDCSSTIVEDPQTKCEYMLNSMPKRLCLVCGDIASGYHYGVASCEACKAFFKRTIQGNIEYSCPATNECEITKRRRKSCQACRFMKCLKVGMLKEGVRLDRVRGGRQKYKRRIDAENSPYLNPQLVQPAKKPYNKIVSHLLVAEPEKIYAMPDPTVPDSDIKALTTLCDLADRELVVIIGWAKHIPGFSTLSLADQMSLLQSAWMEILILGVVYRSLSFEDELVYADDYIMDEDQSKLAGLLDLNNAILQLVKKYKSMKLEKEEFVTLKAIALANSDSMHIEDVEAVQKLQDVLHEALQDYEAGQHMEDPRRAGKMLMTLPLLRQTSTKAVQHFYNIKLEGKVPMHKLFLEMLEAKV

ERRβ [3] = biological target: T3, ERRβ (Homo sapiens, UniProt O95718); assay: Cell-based co-transfection ERR responsive luciferase reporter assay, ERRβ
T3 sequence (O95718 1-433): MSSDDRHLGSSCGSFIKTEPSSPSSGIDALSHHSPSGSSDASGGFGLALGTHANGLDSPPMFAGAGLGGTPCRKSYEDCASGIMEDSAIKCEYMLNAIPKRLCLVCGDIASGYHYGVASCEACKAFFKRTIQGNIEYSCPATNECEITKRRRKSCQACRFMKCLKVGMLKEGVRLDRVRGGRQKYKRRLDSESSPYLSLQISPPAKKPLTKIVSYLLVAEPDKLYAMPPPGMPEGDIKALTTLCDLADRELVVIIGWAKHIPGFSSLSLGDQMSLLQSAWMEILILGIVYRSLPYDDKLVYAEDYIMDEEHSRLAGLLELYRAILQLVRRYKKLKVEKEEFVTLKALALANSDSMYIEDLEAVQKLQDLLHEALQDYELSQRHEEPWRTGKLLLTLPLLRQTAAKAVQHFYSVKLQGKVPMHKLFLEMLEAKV

C2C12 cells = assay: Cell viability assay, FITC Annexin V/PI flow cytometry; assay type: cell-based; details: 1 and 10 μM, 24 h
Summary of the method: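 C2C12 mouse myoblasts were kept in DMEM with 10% FBS and 1% L-glutamine. They were seeded at 2.5 million cells per well and grown 24 h to confluence. Cells were exposed 24 h to test compound in DMSO at 1 or 10 μM, with a DMSO-only control, in triplicate. Harvested cells were stained with FITC-Annexin V and propidium iodide and analysed by flow cytometry for live/dead cells.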

[4] = tested on: ERR target genes PGC-1α, PGC-1β, CPT1α and PDK4; assay: Gene expression; assay type: cell-based, mouse; details: C2C12 cells, 1 μM of tested compounds, 24 h
Summary of the method: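 Confluent C2C12 myoblasts (DMEM, 10% FBS, 1% L-glutamine; 2.5 million cells per well) were treated 24 h with test compound in DMSO or with DMSO vehicle, in triplicate groups. Total RNA was column-extracted and 1 μg was reverse-transcribed. Transcripts were quantified by SYBR qPCR, with samples run in duplicate. Relative expression was calculated by ΔΔCt against 36b4 as the reference gene.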

ERRα [5] = biological target: T1, ERRα; details: cited from earlier work
ERRγ [6] = biological target: T2, ERRγ; details: cited from earlier work
ERRβ [7] = biological target: T3, ERRβ; details: cited from earlier work

Compound: Cc1ccc(C(=O)N/N=C/c2ccccc2O)cc1 [Compound 33, (E)-N’-(2-Hydroxybenzylidene)-4-methylbenzohydrazide]
- EC50 (ERRα [1]): 483 nM
- EC50 (ERRγ [2]): 235 nM
- EC50 (ERRβ [3]): 123 nM

Compound: Cc1ccccc1C(=O)N/N=C/c1ccccc1O [Compound 29, (E)-N’-(2-Hydroxybenzylidene)-2-methylbenzohydrazide]
- EC50 (ERRα [1]): 453 nM
- EC50 (ERRγ [2]): 254 nM
- EC50 (ERRβ [3]): 583 nM
- Cell viability / signs of toxicity (C2C12 cells): No signs of toxicity; also recorded: did not show signs of toxicity

Compound: O=C(NN=Cc1ccccc1)c1ccccc1 [Compound 10]
- ERRα activity (in words) (ERRα [1]): complete loss of activity; also recorded: completely inactive
- ERRγ activity (in words) (ERRγ [2]): complete loss of activity; also recorded: completely inactive

Compound: O=C(N/N=C/c1ccccc1O)c1ccccc1O [Compound 36]
- ERRγ activity (in words) (ERRγ [2]): inactive

Compound: O=C(NN=Cc1ccccc1O)c1ccccc1 [Compound 13]
- ERRα activity (in words) (ERRα [1]): completely inactive
- ERRγ activity (in words) (ERRγ [2]): completely inactive

Compound: O=C(N/N=C/c1ccccc1[N+](=O)[O-])c1ccccc1 [Compound 34]
- ERRα activity (in words) (ERRα [1]): completely inactive
- ERRγ activity (in words) (ERRγ [2]): completely inactive

Compound: O=C(NN=Cc1ccnc2ccccc12)c1ccccc1 [Compound 46, quinolin-4-ylmethylene benzohydrazide]
- IC50 (ERRα [1]): 4580 nM

Compound: Cc1ccc(C(=O)N/N=C/c2ccccc2)cc1 [Compound 24, (E)-N’-Benzylidene-4-methylbenzohydrazide]
- EC50 (ERRβ [3]): 162 nM
- PDK4 transcription [4]: potently upregulated
- mRNA levels of PGC-1α [4]: increase the mRNA levels
- mRNA levels of PGC-1β [4]: increase the mRNA levels
- Cell viability / signs of toxicity (C2C12 cells): No signs of toxicity; also recorded: did not show signs of toxicity

Compound: O=C(NN=Cc1ccccc1)c1ccccc1O [Compound 19]
- ERRα activity (in words) (ERRα [1]): moderately potent
- ERRγ activity (in words) (ERRγ [2]): moderately potent

Compound: O=C(N/N=C/c1ccccc1[N+](=O)[O-])c1ccccc1 [Compound 16, (E)-N’-(2-Nitrobenzylidene)benzohydrazide]
- fold more potent toward ERRα than 14 (ERRα [1]; compared to 14): ≈ 17 fold
- fold increase in potency toward ERRα compared to 15 (ERRα [1]; compared to 15): > 6 fold
- selectivity toward ERRγ over ERRα (ERRγ [2]; from EC50 values): 1.6 fold
- PDK4 transcription [4]: potently upregulated
- expression of CPT1α [4]: significantly increased the expression

Compound: COc1ccc(/C=N/NC(=O)c2ccc(Br)cc2)cc1 [Compound 35, (E)-4-Bromo-N’-(4-methoxybenzylidene)benzohydrazide]
- EC50 (ERRα [1]): 540 nM
- EC50 (ERRγ [2]): 398 nM
- PDK4 transcription [4]: potently upregulated
- mRNA levels of PGC-1α [4]: increased the mRNA levels

Compound: CN(C)c1ccc(C=NNC(=O)c2ccccc2)cc1 [Compound 11]
- ERRα activity (in words) (ERRα [1]): no ERRα activity; also recorded: inactive
- ERRγ activity (in words) (ERRγ [2]): activity was regained

Compound: O=C(N/N=C/c1cccs1)c1ccccc1 [Compound 42, (E)-N’-(Thiophen-2-ylmethylene)benzohydrazide]
- ERRα activity (in words) (ERRα [1]): weak agonistic effect
- ERRγ activity (in words) (ERRγ [2]): weak agonistic effect
- EC50 (ERRβ [3]): 1190 nM
- activity toward ERRβ, folds higher than ERRα (ERRβ [3]; from EC50 values): 1.8 folds
- PDK4 transcription [4]: potently upregulated
- mRNA levels of PGC-1α [4]: increase the mRNA levels
- mRNA levels of PGC-1β [4]: increase the mRNA levels
- Cell viability / signs of toxicity (C2C12 cells): No signs of toxicity; also recorded: did not show signs of toxicity

Compound: O=C(N/N=C/c1ccccc1O)c1ccccc1O [Compound 27, (E)-2-Hydroxy-N’-(2-hydroxybenzylidene)benzohydrazide]
- EC50 (ERRα [1]): 378 nM
- activity toward ERRα, folds higher than ERRβ (ERRα [1]; from EC50 values): ≈ 2 folds
- selectivity toward ERRα over ERRγ (ERRα [1]; from EC50 values): > 4 fold
- EC50 (ERRγ [2]): 1650 nM
- EC50 (ERRβ [3]): 772 nM
- Cell viability / signs of toxicity (C2C12 cells): No signs of toxicity; also recorded: did not show signs of toxicity

Compound: O=C(NN=Cc1ccccc1)c1ccc(Br)cc1 [Compound 21]
- ERRα activity (in words) (ERRα [1]): completely lost ERRα activity; also recorded: inactive
- ERRγ activity (in words) (ERRγ [2]): moderate ERRγ activity; also recorded: very weak

Compound: Cc1ccccc1C(=O)NN=Cc1ccccc1 [Compound 23]
- ERRα activity (in words) (ERRα [1]): no activity

Compound: O=C(NN=Cc1ccccc1O)c1ccc(Cl)cc1 [Compound 31]
- ERRα activity (in words) (ERRα [1]): weak activity
- ERRγ activity (in words) (ERRγ [2]): weak activity

Compound: O=C(N/N=C/c1ccccc1[N+](=O)[O-])c1ccc([N+](=O)[O-])cc1 [Compound 38, (E)-4-Nitro-N’-(2-nitrobenzylidene)benzohydrazide]
- EC50 (ERRα [1]): 646 nM
- fold decrease in potency against ERRα (ERRα [1]; compared to 16): ≈ 1.5 fold
- EC50 (ERRγ [2]): 260 nM

Compound: CC(C)c1ccc(/C=N/NC(=O)c2ccc(O)cc2)cc1 [GSK4716 (6)]
- ERRα activity (in words) (ERRα [1]): very weak activity
- EC50 (ERRβ [3]; read-out: ERRβ EC50, agonism, co-transfection luciferase reporter): 280 nM
- reported activity on ERRα (ERRα [5]): no observed activity
- reported activity on ERRγ (ERRγ [6]): agonist
- reported activity on ERRβ (ERRβ [7]): agonist
